Measured values collected from several papers.
Target: cAMP-dependent protein kinase catalytic subunit alpha (PRKACA, Homo sapiens, UniProt P17612)

SMILES	effect on	action	method	concentration	quantity	value
Cn1c2c(c3ccc(Cl)c(Cl)c31)C(C#N)C1(CCOCC1)NC2=O (stereo not drawn)	thermal stability	–	DSF	10 µM	ΔTm	0.1 °C
CN(c1nccc(-c2cnn3ncccc23)n1)C1CC1	cell-free assay	–	–	1 µM	remaining signal	100%
CCCOc1ccc(OC)c(F)c1C(=O)c1ccc(C(=O)N[C@@H]2CNC[C@H]2NC(=O)c2ccc3[nH]ncc3c2)cc1	enzyme activity	inhibitor	–	10 µM	remaining activity	1%
Cn1c(=O)n(-c2ccc(C(C)(C)C#N)cc2)c2c3cc(-c4cnc5ccccc5c4)ccc3ncc21	enzyme activity	inhibitor	–	10 µM	remaining activity	82%
O=C(Nc1cccnn1)N1CCC(=Cc2cccc(Oc3ccc(C(F)(F)F)cn3)c2)CC1	cell-free assay	–	competition with immobilised ligand	1 µM	remaining binding	100%
Cn1c2c(c3ccc(Cl)c(Cl)c31)C(C#N)C(C)(C)NC2=O (stereo not drawn)	thermal stability	–	DSF	10 µM	ΔTm	0.4 °C
Cn1cnc(Br)c1C1=CN(c2ncnc3[nH]cnc23)CCS1	enzyme activity	inhibitor	radiometric	50 nM	inhibition	21.5%
O=C(NCCCC1CCCCC1)c1ccc(CNC(=O)c2cnn(-c3ccccc3)c2C(F)(F)F)cc1	cell-free assay	–	competition with immobilised ligand	0.1 µM	remaining binding	100%
FC(F)(F)Oc1cccc(-c2cnc3ccc(-c4ccncc4)nn23)c1	enzyme activity	inhibitor	radiometric	5 µM	activity vs control	106%
Cc1sc(C(=O)NC2COC2)cc1-n1cc(NC(=O)Nc2c(F)cccc2Cl)cn1	enzyme activity	inhibitor	–	10 µM	remaining activity	94.5%
CC(C)(C)c1nc(-c2cccc(NS(=O)(=O)c3c(F)cccc3F)c2F)c(-c2ccnc(N)n2)s1	enzyme activity	inhibitor	radiometric	1 µM	remaining activity	95%
CC(=O)C1=C(C)N(c2cccc(C(F)(F)F)c2)C(=O)N[C@@H]1c1ccc(C#N)nc1	cell-free assay	–	competition with immobilised ligand	1 µM	remaining binding	92.3%
CS(=O)(=O)Nc1cccc(-c2csc(NC(=O)CSc3nc4nccnc4c(=O)n3CCc3ccccc3)n2)c1	enzyme activity	inhibitor	–	10 µM	inhibition	5%
Cc1cc(NC(=O)c2cccc(S(F)(F)(F)(F)F)c2)cc(-n2ccn3nc(-c4cccnc4)cc23)c1	cell-free assay	–	competition with immobilised ligand	1 µM	remaining binding	100%
CNc1cccc2cc(C(=O)Nc3ccc(C(=O)O)cc3)c(=O)[nH]c12	enzyme activity	inhibitor	–	10 µM	inhibition	-8.1%
N[C@@H]1CCN(c2nccc(-c3cnn4ncccc34)n2)C1	cell-free assay	–	–	1 µM	remaining signal	96%
N#CCCc1ccc2c(c1)-c1[nH]c3ccc([N+](=O)[O-])cc3c1CC(=O)N2	cell-free assay	–	–	0.5 µM	remaining signal	87.6%
CC(C)c1ccc(NC(=O)c2cccs2)c(-c2nc3ccccc3[nH]c2=O)c1	enzyme activity	inhibitor	–	1 µM	activity vs control	108%
CN(C)CC#Cc1ccc(OCCCc2sc(N3CCc4cccc(C(=O)Nc5nc6ccccc6s5)c4C3)nc2C(=O)O)c(F)c1	cell-free assay	–	competition with immobilised ligand	1 µM	remaining binding	89%
COc1cc2ncnc(Nc3ccc(Oc4ccccc4)cc3C)c2cc1OC	enzyme activity	inhibitor	–	1 µM	inhibition	3%
Cc1cc(-n2nc(Cc3cc(F)cc(C(F)(F)F)c3)nc2C)ccc1C(N)=O	cell-free assay	–	competition with immobilised ligand	1 µM	remaining binding	100%

SMILES	effect on	action	method	concentration	quantity	value
CCCS(=O)(=O)Nc1ccc(F)c(C(=O)c2c[nH]c3ncc(-c4ccc(Cl)cc4)cc23)c1F	enzyme activity	inhibitor	–	1 µM	inhibition	< 10%
CN1CC(Oc2cnc(C#N)cc2-c2ccn3nc(NC(=O)C4CC4)cc3c2)C1	enzyme activity	inhibitor	–	1 µM	inhibition	7%
Cc1cnc(NC2CCOCC2)nc1-n1cnc(C(=O)NC(CN)c2cc(F)cc(Cl)c2)c1 (stereo not drawn)	enzyme activity	inhibitor	radiometric	1 µM	remaining activity	45%
COc1cc(Nc2cnc(C#N)c(O[C@H](C)CN(C)C)n2)ncc1-c1cnn(C)c1	enzyme activity	inhibitor	radiometric	1 µM	remaining activity	104%
Nc1ncnc2occ(-c3ccc(NC(=O)Nc4cc(C(F)(F)F)ccc4F)cc3)c12	enzyme activity	inhibitor	–	20 µM	remaining activity	12%
Cn1c2c(Cl)c(Cl)ccc2c2cc(N)[nH]c(=O)c21	thermal stability	–	DSF	10 µM	ΔTm	0.1 °C
CCCCN(CCCC)C(=O)CN1C[C@H](c2cc(OC)c3c(c2)OCO3)[C@@H](C(=O)O)[C@@H]1CC(C)(C)CCC	cell-free assay	–	competition with immobilised ligand	1 µM	remaining binding	100%
CCN(CC)CCNC(=O)c1c(C)[nH]c(/C=C2\C(=O)Nc3ccc(F)cc32)c1C	enzyme activity	inhibitor	–	0.3 µM	inhibition	11%
Cc1ccc(NC(=O)c2ccc(C)c(C(F)(F)F)c2)cc1C#Cc1nn(C2CCC(O)CC2)c2ncnc(N)c12 (stereo not drawn)	cell-free assay	inhibitor	–	10 µM	remaining signal	60%
CN(C)C1CCN(CC#Cc2nn(C3CCCC3)c3nc(NCc4ccccc4)ncc23)C1 (stereo not drawn)	enzyme activity	inhibitor	FRET	1 µM	inhibition	6%
Cc1ccc(NC(=O)c2ccc(CN3CCN(C)CC3)cc2)cc1Nc1nccc(-c2cccnc2)n1	enzyme activity	inhibitor	–	0.5 µM	activity vs control	95.4%
CSc1nc(C)c(-c2ccnc(Nc3ccc(N4CCOCC4)cc3)c2)[nH]1	enzyme activity	inhibitor	–	10 µM	inhibition	5%
COc1cc(Cl)c(C(=O)N[C@@H](CN[C@H]2CC[C@@H](N)CC2)Cc2ccc(C#N)cc2)cc1-c1ccc(CN[C@H](C)c2ccc(C)cc2)o1	enzyme activity	inhibitor	–	1 µM	remaining activity	106%
CC(C)(C)C(=O)c1sc(NC2CCCCC2)nc1N	enzyme activity	inhibitor	–	10 µM	remaining activity	106%
CCN1CCC2(CC1)NC(=O)c1c(c3ccc(Cl)c(Cl)c3n1C)C2C#N (racemic)	thermal stability	–	DSF	10 µM	ΔTm	1.9 °C
Cc1ccc(Nc2nccc(N(C)c3ccc4c(C)n(C)nc4c3)n2)cc1S(N)(=O)=O	enzyme activity	inhibitor	–	0.3 µM	inhibition	6%
O=C1Nc2ccc(Cl)cc2C1=Cc1cc(Cl)c(O)c(Cl)c1	cell-free assay	–	–	0.5 µM	remaining signal	101%
Cn1c2c(c3ccccc31)C(C#N)C(C)(C)NC2=O (stereo not drawn)	thermal stability	–	DSF	10 µM	ΔTm	0.2 °C
CCCOc1ccc([C@H]2[C@H](C(=O)O)[C@@H](c3ccc4c(c3)OCO4)CN2CC(=O)Nc2c(CC)cccc2CC)cc1	cell-free assay	–	competition with immobilised ligand	1 µM	remaining binding	100%
CN(c1ncccc1CNc1nc(Nc2ccc3c(c2)CC(=O)N3)ncc1C(F)(F)F)S(C)(=O)=O	enzyme activity	inhibitor	–	1 µM	inhibition	78.4%
COc1cc2ncnc(Nc3ccc(F)c(Cl)c3)c2cc1OCCCN1CCOCC1	cell-free assay	–	–	0.5 µM	remaining signal	96.3%
